In ChEMBL document CHEMBL1138713 (Bioorg Med Chem Lett, 2004):

System: Trypanosoma cruzi
Test: Ability to cause lysis of trypomastigote form of Trypanosoma cruzi was determined
Type: functional, organism-based
Procedure, shortened: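 Bloodstream trypomastigotes (Y strain) harvested from mice inoculated intraperitoneally with 10⁵ parasites; assay in Dulbecco's modified Eagle medium; DMSO stocks, final solvent ≤0.5%.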

IC50 | SMILES
> 200 µM | Cn1c([N+](=O)[O-])cnc1-c1nnc(N/N=C/c2ccc(F)cc2)s1
> 200 µM | COc1cc(/C=N/Nc2nnc(-c3ncc([N+](=O)[O-])n3C)s2)ccc1O
33.2 µM | Cn1c([N+](=O)[O-])cnc1-c1nnc(N/N=C/c2cc(C(C)(C)C)c(O)c(C(C)(C)C)c2)s1
> 200 µM | O=[N+]([O-])c1ccc(/C=N/Nc2nnc(-c3ccccc3)s2)cc1
> 200 µM | Oc1ccccc1/C=N/Nc1nnc(-c2ccccc2)s1
> 200 µM | C(=N\Nc1nnc(-c2ccccc2)s1)/c1ccccc1
> 200 µM | Cn1c([N+](=O)[O-])cnc1-c1nnc(N/N=C/c2ccccc2)s1
22 µM | Cn1c([N+](=O)[O-])cnc1-c1nnc(N/N=C/c2ccc([N+](=O)[O-])cc2)s1
> 200 µM | Cn1c([N+](=O)[O-])cnc1-c1nnc(N/N=C/c2ccc(OC(F)(F)F)cc2)s1
54.2 µM | Cn1c([N+](=O)[O-])cnc1-c1nnc(N/N=C/c2ccccc2O)s1
> 200 µM | Oc1ccc(/C=N/Nc2nnc(-c3ccccc3)s2)cc1
17 µM | Cn1c([N+](=O)[O-])cnc1-c1nnc(N/N=C/c2ccc(Br)cc2)s1
11.6 µM | Cn1c([N+](=O)[O-])cnc1-c1nnc(N/N=C/c2ccc(O)cc2)s1
> 200 µM | Cn1c([N+](=O)[O-])cnc1-c1nnc(N/N=C/c2ccc3c(c2)OCO3)s1
136 µM | CC(C)(C)c1cc(/C=N/Nc2nnc(-c3ccccc3)s2)cc(C(C)(C)C)c1O
> 200 µM | COc1cccc(/C=N/Nc2nnc(-c3ncc([N+](=O)[O-])n3C)s2)c1O
> 200 µM | COc1ccc(/C=N/Nc2nnc(-c3ncc([N+](=O)[O-])n3C)s2)cc1
50.5 µM | COc1ccc(/C=N/Nc2nnc(-c3ncc([N+](=O)[O-])n3C)s2)cc1O
63.4 µM | Oc1ccc(/C=N/Nc2nnc(-c3ccccc3)s2)cc1O
38.4 µM | Cn1c([N+](=O)[O-])cnc1-c1nnc(N/N=C/c2ccc(Cl)cc2)s1

SMILES | IC50
Cn1c([N+](=O)[O-])cnc1-c1nnc(N/N=C\c2ccc(O)c(O)c2)s1 [BRAZILIZONE A] | 5.3 µM
